From the RNAGym collection of RNA variant scans (doi:10.1126/science.aae0568)
This sample holds only a part of the variants without activity.

B1: tRNA (parent)
chain: GUUCCGUUGGCGUAAUGGUAACGCGUCUCCCUCCUAAGGAGAAGACUGCGGGUUCGAGUCCCGUACGGAACG

Variants of: B1
Assay: yeast fitness relative to wild type (ratio to wild type); higher = fitter; tRNA-Arg(CCU), competitive growth, 37 C, YPD
Summary of the method: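 A pool of Saccharomyces cerevisiae strains, each with a tRNA-Arg(CCU) gene variant at the native genomic locus, was competed in YPD at 37°C for 24 hours across six parallel replicates. The variants had been chemically synthesised at a 3% per-site mutation rate over 69 sites, and gene amplicons before and after competition were read by 100-nucleotide paired-end sequencing. Darwinian fitness relative to wild type rested on changes in genotype frequencies. Genotypes required ≥ 100 starting reads, and estimates < 0.5 were set to 0.5.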

Point of comparison: A14C U19A A21C C34U G39A, yeast fitness 0.62. Against it:
- A14G A40G — higher, 0.856
- A14G A40C — higher, 1
- A14G A40U — higher, 0.904
- A14G A21C A37G — lower, 0.562
- A14C U19C A43C G44C G48A U59A C62U U64A — lower, ≤ 0.5
- A14G A20C A21U U28C — lower, ≤ 0.5
- A14C U26C A36G — lower, ≤ 0.5
- A14G C22A A57U — lower, ≤ 0.5
- A14C U19G C31G C33U A42G U64C A65G — lower, ≤ 0.5
- A14G A43C G50A — lower, 0.558
- A14G A15U U35C — lower, ≤ 0.5
- A14C U28A — lower, 0.618
- A14G A36U G58C — lower, ≤ 0.5
- A14C U16C A40U G51C A69C — higher, 0.639
- A14C U47C C55U G68C — lower, ≤ 0.5
- A14C U26A C34A G44A G67C — lower, ≤ 0.5
- A14G A36C A69C — lower, ≤ 0.5
- A14C U16A C27G C55U — lower, 0.539
- A14G A21C C30G C55G G67U — lower, 0.534
- A14G A20C C66U — higher, 0.665
- A14C U32G G56A — lower, ≤ 0.5
- A14G A21C C30G C55G C66U G67A — lower, ≤ 0.5
- A14C U32G U64C — lower, 0.532
- A14G A40G A42U G67C — higher, 0.665
- A14C U19C A43C G44C G48A U59A U64C C66U — lower, ≤ 0.5
- A14G A36G G51C U59G — lower, ≤ 0.5
- A14G A20C A43U C55G — lower, ≤ 0.5
- A14G A40C U59G C60G — lower, ≤ 0.5
- A14G A15G A37G A45U C66U — lower, ≤ 0.5
- A14G A15U G25C — lower, ≤ 0.5
- A14G A40G G41A A45U U47C — lower, ≤ 0.5
- A14G A42U C62A — lower, ≤ 0.5
- A14G A43U A65U — higher, 0.748
- A14G A69C — higher, 0.729
- A14G A15C U53G C60U — lower, ≤ 0.5
- A14G A15G G44A — lower, ≤ 0.5
- A14C U19C C34U — lower, ≤ 0.5
- A14G A20U U35C G38A A43C — higher, 0.635
- A14G A36G — higher, 0.8
- A14C U28A G44A C55A — lower, ≤ 0.5
- A14G A45U — higher, 0.746
- A14G A45G — higher, 0.919
- A14G A40G A43U G50C A69U — lower, ≤ 0.5
- A14G A21G C22U — lower, 0.555
- A14G A40U G58C — higher, 0.706
- A14G A21G C27U A45C G48C C61G — lower, ≤ 0.5
- A14G A15G C33G C34U A43C C49G — lower, ≤ 0.5
- A14G A21C C33A A43U C62U — lower, 0.558
- A14G A42C A43U U59A C62G A65U — lower, ≤ 0.5
- A14C U47A — higher, 0.701
- A14C U16A C24U U53C C60G — lower, ≤ 0.5
- A14G C22A C27A C29U A42C A57U C60A — lower, ≤ 0.5
- A14C U59A — higher, 0.746
- A14G C22G C29G G41C — lower, ≤ 0.5
- A14G A15C A21G C46A A69U — lower, ≤ 0.5
- A14C U16C A37G A40U G51C A69C — lower, ≤ 0.5
- A14C U26A C34U G50U C55G — lower, ≤ 0.5
- A14G A15G G56A — lower, 0.567
- A14G C22A C27U C29U G50U U54C G68C — lower, ≤ 0.5
- A14G A21U U59A — lower, ≤ 0.5
- A14G A40G G41A A45U — higher, 0.686
- A14G A36U C46A — lower, 0.576
- A14G A15C U26C G51C — lower, 0.512
- A14C U19C C66U — higher, 0.722
- A14C U28A U54A C61G A69C — lower, ≤ 0.5
- A14C U16C C55U A70G — lower, ≤ 0.5
- A14G A40U G44A A65U — lower, ≤ 0.5
- A14C U28G C55G G68C — lower, ≤ 0.5
- A14G A65G A70U — lower, 0.566
- A14G A65G — higher, 0.887
- A14G A36G A43C A65U — lower, ≤ 0.5
- A14C U19G U32A — lower, ≤ 0.5
- A14G A15U U28A C33G G41C G56A — lower, 0.589
- A14G A21G A70U — higher, 0.684
- A14C U35A G50A A69U — lower, ≤ 0.5
- A14G A21U G23A A37U — lower, ≤ 0.5
- A14G A15U A45U — lower, ≤ 0.5
- A14G A40C C55A C66A — lower, ≤ 0.5
- A14G A20G C22G U59C A65U — lower, ≤ 0.5
- A14C U19A A45C A65G — lower, ≤ 0.5
- A14G A20C C22G C29U A69U — lower, ≤ 0.5
- A14C U32G — higher, 0.752
- A14C U16G — lower, 0.609
- A14C U16A — lower, 0.597
- A14C U16C — higher, 0.724
- A14G A20U A40G U54C — lower, ≤ 0.5
- A14G A37U — lower, 0.584
- A14G A15C C46A — lower, 0.578
- A14C U26C C29U A43G — lower, 0.59
- A14C G68A — higher, 0.712
- A14G A15G A45U C62U — lower, ≤ 0.5
- A14C U32G C34G A43U G58C G67U — lower, ≤ 0.5
- A14G A20U C22G A43G A69C — lower, ≤ 0.5
- A14G A21C A36C A43U C60A — lower, 0.554
- A14G A45C C66U — lower, 0.582
- A14C U47A G52A — lower, ≤ 0.5
- A14G A21G C27U A45C G48C — lower, ≤ 0.5
- A14C U19A A20C G51A U59C — higher, 0.645
- A14G C22A C29G C30G G48U — lower, 0.618
- A14C U16C A69U — lower, ≤ 0.5
- A14G C22A — higher, 0.982
- A14C U32G G39C — lower, ≤ 0.5
- A14G C22G C30A — lower, 0.528
- A14C U19A A45U — lower, ≤ 0.5
- A14G A37U C61A — lower, ≤ 0.5
- A14G A42G C55A — lower, ≤ 0.5
- A14G A20C A57G — higher, 0.677
- A14C U35C A65G — lower, 0.525
- A14G C22A C27A C29U A42C — lower, ≤ 0.5
- A14G A45G A65U G68C — lower, ≤ 0.5
- A14C U54G — lower, ≤ 0.5
- A14C U54C — higher, 0.702
- A14G A15U C61U — lower, ≤ 0.5
- A14G A37U A65C — lower, 0.543
- A14G A40C C60U C62G — lower, ≤ 0.5
- A14G A21G U53C A57C A69U — lower, ≤ 0.5
- A14G A36G A45G A65U — lower, ≤ 0.5
- A14C U26A C29U C49U — lower, ≤ 0.5
- A14C U19A G39C — lower, ≤ 0.5
- A14C U26G C29A A42C — lower, ≤ 0.5
- A14C U47C A70U — lower, 0.614
- A14G A42C U54A — lower, ≤ 0.5
- A14C U19A C49U C62G G63A — lower, ≤ 0.5
- A14C U64A — higher, 0.651
- A14G A15G G68C — lower, 0.537
- A14G A15U C30G — lower, ≤ 0.5
- A14G A20G — higher, 0.883
- A14G A20U — higher, 0.942
- A14G A20C — higher, 0.813
- A14G A20U A36U G51C G52C — lower, ≤ 0.5
- A14G A37G C55G — lower, ≤ 0.5
- A14G A36G C66U — lower, 0.606
- A14G A15C — higher, 0.733
- A14G A15G — higher, 0.917
- A14G A21U G68C — lower, ≤ 0.5
- A14C U35C A57U — lower, ≤ 0.5
- A14C U19A C22U A45C — lower, ≤ 0.5
- A14G A43U G50U G68C — lower, ≤ 0.5
- A14C U59C C62A — lower, ≤ 0.5
- A14G A15U G67U — lower, ≤ 0.5
- A14G A21C C34A U47C — lower, ≤ 0.5
- A14G A21C C29A — lower, 0.586
- A14G A57G — higher, 0.905
- A14G A57U — lower, 0.563
- A14G A70G — higher, 0.861
- A14G A70C — higher, 0.803
- A14G A45U A69C — higher, 0.748
- A14G A15C G17A A69C A70G — lower, 0.562
- A14G A21G C22U C27U A45C G48C C61G — lower, ≤ 0.5
- A14G A43C C66G A69U — lower, ≤ 0.5
- A14G A20G U47A G58C — lower, ≤ 0.5
- A14G A21U G41C — lower, ≤ 0.5
- A14G A20C C31U C46G — lower, ≤ 0.5
- A14C U19C A20G G58A — lower, ≤ 0.5
- A14C U19C C27A G41C A42U C66U — lower, 0.582
- A14G A42C — higher, 0.762
- A14G A42G — higher, 0.778
- A14G A15U G68U — lower, ≤ 0.5
- A14C U28A A42U — lower, ≤ 0.5
- A14C U26A C34U C55G G68A — lower, ≤ 0.5
- A14C U16A G41C G63C A65U — lower, 0.586
- A14G C22G A70C — higher, 0.637
- A14G A40C C60G — higher, 0.757
- A14G A42C G50C C66U — lower, ≤ 0.5
- A14G A15C G67U — the same, 0.62
- A14G A42U C55U U59C G63A A65C — lower, ≤ 0.5
